# Reference: PubChem BioAssay AID373 (The Scripps Research Institute Molecular Screening Center, 2006)
# The whole screen tested about 60,000 compounds, of which about 60 (0.1%) were called active.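 How the source made its calls: active means activation above the screen-wide mean plus 3 SD (cut at about 4.5% in these data, passing the limit was not always enough); inactive means the rest, inconclusive results apart.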 This excerpt belongs to a sample that is enriched for actives.
# Target: Sphingosine 1-phosphate receptor 3 (Homo sapiens) (UniProt Q99500)
# Assay: human S1P3 receptor agonists, primary screen, cell-based, primary and confirmation, NFAT-BLA reporter (AID 373)
# How it was run: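 Assay system: stable CHO line with human S1P3, Gα16, NFAT-BLA reporter; Detection: FRET β-lactamase substrate fluorescence, excitation 405 nm, 460/535 nm emission ratio, background-subtracted; Read-out: percent activation versus median 1 µM S1P response, basal-subtracted, per plate; Incubation: cells plated overnight, compound 4 h 37 °C, substrate 2 h RT.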
# [1] = S1P3 NFAT-BLA reporter cells, agonism, FRET ratio, at 4.5 µM, stronger effect = higher value, relative to 1 µM S1P, basal subtracted
# Sphingosine 1-phosphate receptor 3 (Homo sapiens), sequence (Q99500 whole entry, looked up): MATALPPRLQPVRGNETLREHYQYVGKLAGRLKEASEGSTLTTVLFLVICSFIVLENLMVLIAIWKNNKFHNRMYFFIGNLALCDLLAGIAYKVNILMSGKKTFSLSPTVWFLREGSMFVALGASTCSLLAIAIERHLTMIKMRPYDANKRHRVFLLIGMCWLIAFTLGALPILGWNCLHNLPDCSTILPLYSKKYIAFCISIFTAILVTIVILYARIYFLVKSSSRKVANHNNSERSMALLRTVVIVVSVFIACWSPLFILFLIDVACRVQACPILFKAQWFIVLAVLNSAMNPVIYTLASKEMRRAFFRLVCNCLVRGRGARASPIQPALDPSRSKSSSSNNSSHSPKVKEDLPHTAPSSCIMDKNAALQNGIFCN
structure (smiles),measurement,setting,value
CC(C)c1ccc(NC(=O)NC2CCCCC2)cc1,activation,[1],0% (inactive)
Cc1ccc2nc(NC(=O)C3CCN(S(=O)(=O)c4ccc5c(c4)oc(=O)n5C)CC3)sc2c1,activation,[1],-0.9% (inactive)
O=C(O)CCCC(=O)Nc1ccccc1-n1ccnc1,activation,[1],-0.2% (inactive)
CCCOc1cccc(C(=O)Nc2nnn(CCC)n2)c1,activation,[1],0% (inactive)
COc1ccc(-c2noc(COc3ccc(Cl)c(C)c3)n2)cc1,activation,[1],-0.7% (inactive)
Cc1cc(C)nc(N(C#N)CC(=O)Nc2ccccc2)n1,activation,[1],-0.7% (inactive)
Cc1nn(-c2cc(Cl)ccc2N)c(=O)c2ccccc12,activation,[1],-1.6% (inactive)
CCOCC(=O)NCc1ccc2c(c1)cc(C)n2C,activation,[1],-0.3% (inactive)
CN(CC(=O)NC1CCCCC1)S(=O)(=O)c1cccc2cccnc12,activation,[1],-1.1% (inactive)
COc1ccc(S(=O)(=O)N2CCC(C(=O)N3CCOCC3)CC2)cc1OC,activation,[1],-0.8% (inactive)
Cc1ccn2cc(C(=O)NC3CCN(Cc4ccccc4)CC3)nc2c1,activation,[1],-0.2% (inactive)
CC(=O)N1CCN(C(=O)Nc2cccc(C(F)(F)F)c2)CC1,activation,[1],-0.4% (inactive)
O=C(Nc1nccs1)C1CCCN1S(=O)(=O)c1cccc2cccnc12 (centres undefined),activation,[1],-0.3% (inactive)
Cc1cccc2c1N(CC(=O)OC(C)C)C(=O)C2=O,activation,[1],-0.6% (inactive)
COc1ccccc1Nc1ncnc2c1oc1ccccc12,activation,[1],-1% (inactive)
Cc1cnc(NC(=O)CSc2nnc(-c3ccc(Cl)cc3Cl)n2N)s1,activation,[1],-0.7% (inactive)
CC12CN3CC(C)(CN(C1)C3c1ccc(Cl)cc1Cl)C2=O (centres undefined),activation,[1],-0.5% (inactive)
CC(=O)Nc1ccc(NS(=O)(=O)c2cc(C)sc2C)cc1,activation,[1],-0.3% (inactive)
Cc1ccc(S(=O)(=O)N2CCC(N3CCCCCC3)CC2)cc1,activation,[1],-2.7% (inactive)
CC1COC2C(O1)N(S(C)(=O)=O)CCN2S(C)(=O)=O (centres undefined),activation,[1],-1.9% (inactive)
CCOc1ccc(C2C(C(=O)O)c3ccccc3C(=O)N2CCN2CCOCC2)cc1 (centres undefined),activation,[1],-0.7% (inactive)
CC(C)N(C(=O)Cn1c(SCC(=O)N2CCN(c3ccccc3)CC2)nc2ccccc21)C(C)C,activation,[1],0.4% (inactive)
CCn1c(SCC(=O)Nc2cccc(F)c2)nnc1-c1cc2cc(Br)ccc2o1,activation,[1],0.7% (inactive)
CC1CCN(C(=O)CSc2ccc3nnc(-c4cccc(F)c4)n3n2)CC1,activation,[1],-0.5% (inactive)
CCOc1ccc(OCC)c(NC(=O)C(NS(=O)(=O)c2ccc3c(c2)oc(=O)n3C)C(C)C)c1 (centres undefined),activation,[1],0.3% (inactive)
CC1CCN(Cc2nc3c(c(=O)n(C)c(=O)n3C)n2CCc2ccccc2)CC1,activation,[1],-0.7% (inactive)
CCc1c(C)c2c(C)[nH]nc2oc1=O,activation,[1],0.6% (inactive)
CCCCC(=O)N(c1ccc(OC)cc1)C1C=CS(=O)(=O)C1 (centres undefined),activation,[1],-0.5% (inactive)
COc1ccc(-c2nc(CS(=O)CC(=O)NCc3cccnc3)c(C)o2)cc1OC (centres undefined),activation,[1],-0.9% (inactive)
CCn1c(SCC(=O)NCc2ccco2)nnc1-c1ccc(N)cc1,activation,[1],1.1% (inactive)
CCN(CC)S(=O)(=O)c1ccc2nc(COC(=O)c3n[nH]c4ccccc34)[nH]c2c1,activation,[1],0% (inactive)
C[N+](C)(C)CCOP(=O)([O-])OC[C@H](O)CO,activation,[1],-3.9% (inactive)
c1ccc(Nc2n[nH]nc2-c2ccccc2)cc1,activation,[1],-1.7% (inactive)
O=C(c1ccc(-n2cnnn2)cc1)N1CCN(C(c2ccccc2)c2ccccc2)CC1,activation,[1],0.7% (inactive)
O=C(NCc1cn2ccsc2n1)Nc1cccc(Cl)c1,activation,[1],1.1% (inactive)
Cc1cccc(CSc2nnc(Cn3c(=O)sc4ccccc43)n2C)c1,activation,[1],-0.9% (inactive)
Cc1cc(C)cc(N(CC(=O)NCC2CCCO2)S(=O)(=O)c2c(C)noc2C)c1 (centres undefined),activation,[1],-0.2% (inactive)
CCOC(=O)c1ccc(-c2ccc(C(=O)Nc3cccnc3)o2)cc1,activation,[1],0.3% (inactive)
Cc1ccc(-c2noc(CCC(=O)Nc3ccccc3N3CCN(C)CC3)n2)cc1,activation,[1],0.8% (inactive)
CCN(CC)CCCN1C(=O)C(=O)/C(=C(/O)c2c(C)nc3ccccn23)C1c1ccc(C)o1 (centres undefined),activation,[1],0.3% (inactive)
CNC(=O)Nc1cc(C(C)(C)C)no1,activation,[1],-0.1% (inactive)
COc1ccc(CCn2c(-c3ccco3)nc3nc4ccccc4nc32)cc1OC,activation,[1],-1.1% (inactive)
Cc1ccc(-c2c3c(=O)n(C)c(=O)n(C)c3cn2-c2ccccc2O)cc1,activation,[1],0.1% (inactive)
COc1cccc(-n2c(Cc3cc(=O)[nH]c(=O)[nH]3)nnc2SCC(=O)Nc2ccccc2)c1,activation,[1],0.3% (inactive)
Cc1cccc(NC(=O)COc2ccc(Br)cc2C)n1,activation,[1],-1% (inactive)
Cc1cc(/C=N/n2cnnc2)c(C)n1-c1ccc2ncccc2c1,activation,[1],0.1% (inactive)
CCOCCCNC(=O)Cc1cc(=O)[nH]c(=O)[nH]1,activation,[1],0.5% (inactive)
O=S(=O)(Nc1ccccc1N1CCOCC1)c1ccc(Cl)s1,activation,[1],0.7% (inactive)
O=c1cc(Cn2nnc(-c3ccc(Cl)cc3)n2)nc2sccn12,activation,[1],-0.5% (inactive)
O=C(CSc1nnc(-c2ccco2)n1-c1ccccc1)NCCc1ccccc1,activation,[1],0% (inactive)
COc1ccc(C(=O)c2oc3ccc(Br)cc3c2NC(C)=O)cc1,activation,[1],-0.9% (inactive)
Cc1cc(C)c(NC(=O)CS(=O)CC(=O)Nc2cccnc2)c(C)c1 (centres undefined),activation,[1],0.3% (inactive)
COc1ccc(-n2nnc3c(=O)n(CC(=O)N4CCC(Cc5ccccc5)CC4)cnc32)cc1,activation,[1],-0.4% (inactive)
Cc1ccc(C(=O)N(CN2CCCC2=O)c2ccc(F)cc2)cc1,activation,[1],-1.3% (inactive)
CC1CC(C)CN(CC(=O)Nc2ccc(S(N)(=O)=O)cc2)C1 (centres undefined),activation,[1],-0.9% (inactive)
CN(C)c1nc2n(c(=O)n1)CCO2,activation,[1],0.6% (inactive)
c1ccc2c(c1)OCC(c1nn3cnnc3s1)O2 (centres undefined),activation,[1],-0.3% (inactive)
Cc1ccc(C(c2sc3nc(C)nn3c2O)N2CCN(c3ccc(F)cc3)CC2)cc1 (centres undefined),activation,[1],0.6% (inactive)
CC(C)(C)Oc1ncc(Br)c(OC(C)(C)C)n1,activation,[1],-0.4% (inactive)
N#Cc1c(N)n(CCOC(=O)c2ccc(Cl)cc2)c2nc3ccccc3nc12,activation,[1],2.5% (inactive)
COc1ccc(C(C)=O)cc1COC(=O)Cn1cnc2ccccc2c1=O,activation,[1],0.7% (inactive)
Cc1cc(C(F)(F)F)nn1CC(=O)N1CCCC1,activation,[1],-0.4% (inactive)
CCCc1[nH]nc2c1C(c1ccc(OC)c(Cn3nc(C)c(Br)c3C)c1)C(C#N)=C(N)O2 (centres undefined),activation,[1],-0.7% (inactive)
O=C(CN1CCOc2ccccc21)N1CCC(Cc2ccccc2)CC1,activation,[1],-0.9% (inactive)
Cc1cc(=O)[nH]c(SCC(N)=O)c1C#N,activation,[1],-1% (inactive)
CCc1nc2ccccc2n(CCOCCOCCn2c(=O)c(CC)nc3ccccc32)c1=O,activation,[1],1.3% (inactive)
O=C(CC1OC(=O)c2ccccc21)NC1CCCCC1 (centres undefined),activation,[1],-0.8% (inactive)
O=C(O)CCN1C(=O)CC2(CCCCC2)C1=O,activation,[1],-0.4% (inactive)
CCn1cc(NC(=O)Nc2ccc(OC)c(OC)c2)c(C(N)=O)n1,activation,[1],-0.9% (inactive)
C=CCn1c(=O)c2ccccc2n2c(SCC(=O)N3CCCc4ccccc43)nnc12,activation,[1],-2.3% (inactive)
OC(COc1ccc2ccccc2c1)CN1CCOCC1 (centres undefined),activation,[1],0.6% (inactive)
Cc1ccc2nc(-c3ccccc3)cc(C(=O)O)c2c1,activation,[1],0.7% (inactive)
Cc1cccc(NC(=O)C2CCCN2S(=O)(=O)c2ccc(F)cc2)c1C (centres undefined),activation,[1],-1.1% (inactive)
Cc1nc(Nc2ccc3c(c2)OCCO3)c2nnn(Cc3ccccc3Cl)c2n1,activation,[1],-1.2% (inactive)
COc1ccccc1N=C1SC(C)CN1C(=O)C1CCC1 (centres undefined),activation,[1],0.5% (inactive)
O=S(=O)(NCc1ccccn1)c1ccc(F)cc1,activation,[1],-1.2% (inactive)
COCCn1c(C)cc(C(=O)CSc2ncnc3sc4c(c23)CCC4)c1C,activation,[1],-1% (inactive)
COCCNc1nc(-n2nc(C)cc2C)nc2sc3c(c12)CCCC3,activation,"S1P3 NFAT-BLA reporter cells, agonism, FRET ratio; at 4.5 µM; stronger effect = higher value; relative to 1 µM S1P, basal subtracted",18.4% (active)
same,activation,"S1P3 NFAT-BLA reporter cells, agonism, FRET ratio; measured here: confirmation screen, triplicate average; at 4.5 µM; stronger effect = higher value; relative to 1 µM S1P, basal subtracted",25.3%
Cc1cc(C)n(-c2nc(SCC(=O)N3CCCC3)c3c4c(sc3n2)CCCC4)n1,activation,[1],0% (inactive)
CC1=CC(C)(C)N(C(=O)CSc2nccn2C)c2cc(C)ccc21,activation,[1],0.7% (inactive)
O=C(CCSCCc1ccccn1)Nc1nccs1,activation,[1],-0.7% (inactive)
COc1ccc(-c2nnc(SCC(=O)NC3CCCCC3)o2)cc1OC,activation,[1],-0.8% (inactive)
CCOC(=O)Cn1c(=O)oc2cc(S(=O)(=O)N(C)Cc3ccco3)ccc21,activation,[1],0.3% (inactive)
O=C(CN1C(=O)C2C3C=CC(C3)C2C1=O)NCCc1ccccc1Cl (centres undefined),activation,[1],0.1% (inactive)
CCOC(=O)C(C)Oc1cccc2c(=O)n(CC(=O)N3CCc4ccccc43)ccc12 (centres undefined),activation,[1],-1.6% (inactive)
Cc1cc(Nc2cccc(C)c2C)n2ncnc2n1,activation,[1],-1.3% (inactive)
COCCOC(=O)C1=C(C)NC(=O)NC1c1ccc(Cl)cc1 (centres undefined),activation,[1],-2.2% (inactive)
O=C(Cn1cnc2c(nnn2-c2ccccc2)c1=O)N1CCC(Cc2ccccc2)CC1,activation,[1],-1.2% (inactive)
COC(=O)c1ccc(OC(=O)c2nn(C)cc2Cl)c(OC)c1,activation,[1],-1% (inactive)
COc1ccc(-c2nnc(SC(=O)N3c4ccccc4Sc4ccccc43)o2)cc1,activation,[1],-1.5% (inactive)
CC1(C)CCCC2=C1CC1C(=O)N(c3ccccc3)C(=O)C1C2 (centres undefined),activation,[1],-0.8% (inactive)
C=CCNC(=O)CCCOc1cccc(C)c1,activation,[1],0.2% (inactive)
O=C(CCOc1ccccc1)NCc1ccccc1,activation,[1],0.1% (inactive)
O=C(CCC(=O)OCC(F)(F)C(F)F)NCc1ccccc1,activation,[1],-0.2% (inactive)
COc1c(Br)cc2c(C)c(C(=O)N3CCOCC3)oc2c1Br,activation,[1],1.5% (inactive)
CCCN(CCC)C(=O)C1c2ccccc2Oc2ccccc21,activation,[1],-1.3% (inactive)
COc1ccccc1CNC(=O)CCCNS(=O)(=O)c1cccc2nsnc12,activation,[1],1.2% (inactive)
COCCNC(=O)Cn1cc2c(n1)CCCCC2,activation,[1],-0.2% (inactive)
